Compound activity (PubChem BioAssay)
A selection: hits, their analogues and other compounds. The true share with any hit is near 1.4%.
PG9 Ab binder: binds the HIV-1 gp120 antibody PG9. 360,000 tested, 0.43% active. AID 624416. inhibition, % at 6.7 µM. TR-FRET gp120-PG9 antibody binding; in the data active = inhibition above about 8.5%
NR2E3 ag-1: activates human NR2E3 receptor | Q9Y5X4 | inhibition of corepressor binding, % at 3.98 µM | 360,000 tested, 0.35% active | AID 602229 | CHO-S Gal4-NCOR/VP16-NR2E3 two-hybrid, luciferase;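 active = inhibition above the mean of all tested compounds plus 3 SD, cut at about 70% in these data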;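 also: 0% = DMSO with NR2E3 transfected cells and 100% = cells lacking NR2E3 construct; higher means lower luciferase signal from less NR2E3 corepressor binding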
Target sequence (Q9Y5X4 whole entry, looked up, the tested form may be a part): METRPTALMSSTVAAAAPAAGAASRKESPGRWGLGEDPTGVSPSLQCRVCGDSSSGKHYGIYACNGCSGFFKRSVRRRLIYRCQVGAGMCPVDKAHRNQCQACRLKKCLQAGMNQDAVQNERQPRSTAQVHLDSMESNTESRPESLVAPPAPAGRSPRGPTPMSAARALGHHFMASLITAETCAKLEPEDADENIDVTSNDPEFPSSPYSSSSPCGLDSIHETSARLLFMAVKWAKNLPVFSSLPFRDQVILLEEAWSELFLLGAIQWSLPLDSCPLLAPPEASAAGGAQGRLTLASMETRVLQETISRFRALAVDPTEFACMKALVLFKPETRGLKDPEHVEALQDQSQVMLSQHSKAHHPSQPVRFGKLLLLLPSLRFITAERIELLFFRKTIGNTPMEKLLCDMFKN
NR1D1 modulator: Rev-erb alpha (human) modulation | AID 1259318 | P20393 | 370,000 tested, 0.79% active | activity, % at 10 µM | Rev-erbα–FITC-DNA binding, fluorescence polarization, 90 min;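 active = activity above about 14%, limit read from the data; passing the limit was not always enough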;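 also: 0% = DMSO wells with 35 nM protein and 100% = DMSO wells with 750 nM protein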
NR2E3 ag-2: agonists of human nuclear receptor NR2E3 | AID 2300 | GST-NR2E3/biotin-RetCOR TR-FRET, 1536-well | 320,000 tested, 0.12% active | inhibition of corepressor binding, % at 4.78 µM | Q9Y5X4;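 active = percent inhibition above the cutoff of mean plus 3 SD of all tested compounds, set per screening campaign, cut at about 20% in these data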;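 also: 0% = DMSO wells and 100% = biotin wells as full block of FRET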
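Material: NR2E3–RetCOR corepressor complex | Quantity: 1.35 nM GST-tagged NR2E3 final | Schedule: 5 h at 4 °C | Replication: Singlicate compound wells | Reagent: RetCOR corepressor, biotinylated, 7 nM | Controls: Biotin wells as high control, 0.6% DMSO wells as low control | Signal: TR-FRET, Eu(K)-anti-GST donor, streptavidin-D2 acceptor, ex 340, em 617/671 nm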
Rev-erbA confirm: Rev-erb alpha (human) modulation, hit confirmation; Rev-erb alpha FITC-DNA binding, fluorescence polarization, 90 min; shares compounds with NR1D1 modulator; 3,000 tested, 61% active; activation, % at 25 µM;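 active = activation at or above a set limit, or at least 3 SD above the negative control mean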;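 also: 0% = 35 nM protein with DMSO and 100% = 750 nM protein high control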
RORg DNA counter: affects RORgamma DNA binding in a Rev-erb alpha counter-screen | shares compounds with NR1D1 modulator | purified RORgamma protein-FITC-DNA binding, fluorescence polarization | IC50, µM | 910 tested, 8% active | AID 1259320;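 active = Compounds whose fitted half-maximal concentration for disrupting protein-DNA binding is below 10 micromolar; the record names Rev-erb in its text, so the target is in doubt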
Numbers without * were called inactive; i = inactive; / = not tested or not shown.

SMILES | PG9 Ab binder | NR2E3 ag-1 | NR1D1 modulator | NR2E3 ag-2 | Rev-erbA confirm | others
O=C(NCc1ccco1)c1sc2cc(Cl)ccc2c1Cl | 0 | -53 | 0 | 1 | /
COc1ccc(NC(=O)c2sc3nc(N4CCCC4)c4c(c3c2N)CC(C)(C)OC4)cc1 | 1 | -37 | 127* | 8 | 80* | RORg DNA counter=>40
O=C(CSc1nc2ccccc2c(=O)n1-c1ccc(F)c(Cl)c1)Nc1cccc(S(=O)(=O)N2CCOCC2)c1 | -1 | 1 | 38* | -2 | 19*
O=c1c2ccccc2[nH]c(=S)n1Cc1ccccc1 | 0 | 11 | 19* | 4 | 6
CCC(=O)c1ccc(N2CCN(S(=O)(=O)c3ccccc3)CC2)c(F)c1 | -3 | -42 | 23* | -1 | 46* | RORg DNA counter=>40
C=CCn1c(C)c(/C=C/c2cc[n+](C)cc2)c2ccccc21 | -17 | 10 | 237* | -8 | 213* | RORg DNA counter=>40
S=C(NCc1ccc(Cl)cc1)Nc1ccccc1 | -3 | -23 | 2 | 2 | /
COC(=O)c1ccccc1NC(=O)c1cn(-c2ccc(C)c(C)c2)c(=O)c2ccccc12 | 4 | 7 | 42* | 2 | 48* | RORg DNA counter=>40
O=S(=O)(/N=C(/Nc1nc2ccccc2s1)c1ccccc1)c1ccc(F)cc1 | 1 | -25 | 19* | / | -3
c1ccc(CCNc2nc3ccccc3n3nnnc23)cc1 | 2 | 2 | 49* | 0 | 30*
COc1ccc(CNC(=O)c2[nH]c(C(F)(F)F)nc2-c2ccccc2)cc1OC | 1 | 13 | 3 | / | /
COc1ccc(-c2ccc(C3C(C#N)=C(N)Oc4n[nH]c(C)c43)o2)cc1 (centres undefined) | -1 | -20 | 22* | 2 | 19*
CC(C)CCN1C(=O)c2cccc3c(N)ccc(c23)C1=O | 1 | -94 | 139* | 1 | 132* | RORg DNA counter=i
O=C1CSC(c2ccncc2)N1Cc1ccccc1 (centres undefined) | 0 | -4 | 4 | -2 | /
O=C(Nc1cccc(-c2nc3ccccc3s2)c1)c1ccc2c(c1)OCO2 | -1 | -110 | 45* | 4 | 12
COc1ccc(/C=C/C(=O)NC(=S)N2CCN(c3ccccc3OC)CC2)cc1 | -5 | -39 | 48* | 1 | 39* | RORg DNA counter=>40
COC(=O)c1cc(OC)c(OC)cc1NC(=O)CSc1nnc(-c2cccnc2)n1C | 1 | -12 | -2 | -1 | /
COc1cc2nc(-c3cccs3)oc(=O)c2cc1OC | 5 | -15 | 2 | 1 | /
COc1cc2c(cc1OC)C(CC(=O)O)N(C(=O)CC1CCCC1)CC2 (centres undefined) | 1 | -24 | 0 | 4 | /
Cc1cc(N2CCN(C(=O)Oc3ccc(-c4ccccc4)cn3)CC2)c2ccccc2n1 | / | / | 12 | / | /
CCOC(=O)/C(=C/C=C1\Sc2cc(OCC)c(OCC)cc2N1CC)C(C)=O | -12 | -12 | 32* | -5 | -5
CCn1c2ccccc2c2cc(NS(=O)(=O)c3ccc(C)cc3)ccc21 | 1 | -47 | -3 | 1 | /
COc1ccc(C(=O)Nc2cc(C(C)=O)c(/C=C/N(C)C)oc2=O)cc1 | -19 | -44 | 20 | -4 | /
COc1cccc(C(=O)n2ccc3ccc(-c4ccc5ccn(Cc6ccc(C#N)cc6)c5c4)cc32)c1 | / | / | 48* | / | 9
COc1ccc2nc(C)cc(SCC(=O)N/N=C/c3c(OC)ccc4ccccc34)c2c1 | -2 | -16 | -2 | -4 | /
SMILES | PG9 Ab binder | NR2E3 ag-1 | NR1D1 modulator | NR2E3 ag-2 | Rev-erbA confirm | others
CSc1nc2ccc3nc(NC(=O)c4ccc(C)cc4)sc3c2s1 | -1 | -10 | 9 | 0 | /
COC(=O)[C@H]1C[C@@]2(N3CCCC3)c3ccccc3N[C@H]2N1S(=O)(=O)c1ccc([N+](=O)[O-])cc1 | / | / | -3 | / | /
C[C@@H](C(=O)N[C@H](C(=O)O)c1ccccc1)n1nnc2ccccc2c1=O | -2 | 4 | 2 | -4 | /
Cn1c(SCC(=O)c2ccc3c(c2)Cc2ccccc2-3)nnc1-c1ccccc1 | 2 | -42 | 62* | -75 | 47* | RORg DNA counter=7.5*
COc1ccc(C)cc1NC(=O)c1nnn(Cc2cc(C)ccc2C)c1N | 0 | -8 | 6 | 4 | /
COC(=O)c1ccc(Cn2ccc3ccc(-c4ccc5ccn(C(=O)C6CCCCC6)c5c4)cc32)cc1 | / | / | 25* | / | 34* | RORg DNA counter=i
C[C@@H]1CN([C@H](C)CO)C(=O)CCCn2nncc2CO[C@@H]1CN(C)C(=O)Nc1ccc(N2CCN(C)CC2)cc1 | 0 | -17 | -1 | / | /
CC(C)CCn1c(SCC(=O)NC2CC2)nc2cc(Cl)ccc2c1=O | 0 | 28 | 20* | 0 | 11
O=C(CCCCCn1c(=S)[nH]c2ccc(N3CCOCC3)cc2c1=O)NCc1ccccc1Cl | -1 | 6 | -2 | -2 | /
CC(C)NC(=O)CC1C(=O)NCCN1CC(c1ccccc1)c1ccccc1 (centres undefined) | 0 | -15 | 2 | -5 | /
COc1ccc(NC(=O)/C(C#N)=C\c2ccc(N3CCOCC3)o2)cc1 | -20 | -41 | 65* | -10 | 41* | RORg DNA counter=i
Cc1c(NC(=O)CSc2nnnn2-c2ccc(O)cc2)c(=O)n(-c2ccccc2)n1C | 1 | -15 | 1 | -1 | /
Cc1cc(C)c2nc(SCC(=O)Nc3ccc(S(=O)(=O)N4CCCC4)cc3)c(C)cc2c1 | 2 | -36 | 13 | -3 | /
O=S(=O)(NCCC1=CCCCC1)c1c(Cl)cccc1Cl | 1 | 4 | 4 | -2 | /
O=C(Nc1cc(Cl)cc(Cl)c1)Nc1cnccn1 | -3 | 0 | 12* | 3 | 2
CC(=O)Nc1cc(C)nn1-c1nc(C)cc(C)n1 | 0 | -6 | 2 | 0 | /
COc1ccccc1OCC(=O)NNC(=O)C1CCN(c2ncnc3sc(C)c(C)c23)CC1 | 0 | -21 | 2 | 0 | /
CC(=O)Nc1ccc2ccc3cccc4ccc1c2c34 | -11 | -43 | 33* | -2 | 28*
COc1ccc(OC)c2c1sc(=NC(=O)c1ccco1)n2C | 1 | -24 | 16 | 3 | /
c1ccc2sc(SCSc3nc4ccccc4s3)nc2c1 | -3 | -24 | 5 | -3 | /
Cc1ccc2nc(-c3cccnc3SCC(=O)N3c4ccccc4CC3C)[nH]c2c1 (centres undefined) | -1 | -35 | 33* | 2 | 20*
C=CCOc1ccc(CNCCc2ccc(S(N)(=O)=O)cc2)cc1 | -2 | -9 | 2 | 0 | /
CC(C)CCn1c(SCC(=O)NC2CCS(=O)(=O)C2)nc2cc(Cl)ccc2c1=O (centres undefined) | 5 | 0 | 21* | -6 | 21*
CCOC(=O)c1c(NC(=O)COC(=O)c2ccc(O)cc2)sc(C(=O)NC)c1C | 0 | -14 | 38* | -1 | 29*
O=C(COC(=O)c1cccc(NS(=O)(=O)c2ccc(F)c(F)c2)c1)NC(=O)NC1CCCC1 | 0 | -5 | -4 | 3 | /
Cn1c(=O)c(NCCO)c2c3c(cccc31)C(=O)c1ccccc1-2 | -1 | -21 | 101* | -3 | 118* | RORg DNA counter=>40
Cc1ccc(C(=O)CSc2ncnc3sc4c(c23)CCC(C)C4)cc1 (centres undefined) | -1 | -22 | 68* | / | 24*
